# Laboratory results taken from ChEMBL document CHEMBL4732107, “Synthesis and anticancer activity evaluation of naphthalene-substituted triazole spirodienones” (Eur J Med Chem, 2021).
# Calls of active or inactive are those of the source. The calls are words filed in the database; no cut-off is given here.
# Columns and labels:
# [1] = tested on: MDA-MB-231; assay: Antiproliferative activity against human MDA-MB-231 cells assessed as reduction in cell viability measured after 5 days by beckman coulter counting method; format: functional, cell-based; settings: MDA-MB-231, 120 h
# [2] = tested on: MDA-MB-231; assay: Cell cycle arrest in human MDA-MB-231 cells assessed as accumulation at G2 phase at 1 uM measured after 24 hrs by propidium iodide staining based flow cytometry (reference value: 5.77%); format: functional
# Outline: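 MDA-MB-231 cells were seeded at 5 × 10^5 cells/mL and treated for 24 h. They were then trypsinized and washed twice in cold PBS. Cells were resuspended in PBS, stained with PI for 15 min at room temperature in the dark, and analyzed by flow cytometry.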
# [3] = tested on: MDA-MB-231; assay: Induction of apoptosis in human MDA-MB-231 cells measured after 24 hrs by annexin V-FITC/propidium iodide staining based flow cytometry; format: functional, cell-based; settings: dose 0.1-1 µM
# [4] = tested on: MDA-MB-231; assay: Induction of apoptosis in human MDA-MB-231 cells assessed as viable cells at 0.1 uM measured after 24 hrs by annexin V-FITC/propidium iodide staining based flow cytometry (reference value: 90.9%); format: functional; settings: read-out: Activity
# [5] = tested on: MDA-MB-231; assay: Induction of apoptosis in human MDA-MB-231 cells assessed as early apoptotic cells at 0.1 uM measured after 24 hrs by annexin V-FITC/propidium iodide staining based flow cytometry (reference value: 1.49%); format: functional
# [6] = tested on: MDA-MB-231; assay: Induction of apoptosis in human MDA-MB-231 cells assessed as late apoptotic cells at 0.1 uM measured after 24 hrs by annexin V-FITC/propidium iodide staining based flow cytometry (reference value: 2.84%); format: functional
# [7] = tested on: MDA-MB-231; assay: Induction of apoptosis in human MDA-MB-231 cells assessed as necrotic cells at 0.1 uM measured after 24 hrs by annexin V-FITC/propidium iodide staining based flow cytometry (reference value: 4.74%); format: functional
# [8] = tested on: MDA-MB-231; assay: Induction of apoptosis in human MDA-MB-231 cells assessed as early apoptotic cells at 1 uM measured after 24 hrs by annexin V-FITC/propidium iodide staining based flow cytometry (reference value: 1.49%); format: functional
# [9] = tested on: MDA-MB-231; assay: Induction of apoptosis in human MDA-MB-231 cells assessed as late apoptotic cells at 1 uM measured after 24 hrs by annexin V-FITC/propidium iodide staining based flow cytometry (reference value: 2.84%); format: functional
# [10] = tested on: MDA-MB-231; assay: Induction of apoptosis in human MDA-MB-231 cells assessed as necrotic cells at 1 uM measured after 24 hrs by annexin V-FITC/propidium iodide staining based flow cytometry (reference value: 4.74%); format: functional
# [11] = Acute toxicity in Kunming mouse assessed as mortality at 10 to 40 mg/kg, ip administered as single dose; format: organism-based; settings: in vivo, dose 10-40 mg/kg
# Outline: (§1)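 Kunming mice in four groups (n = 8, half male, half female) got one intraperitoneal dose of 10, 20 or 40 mg/kg, or vehicle. Body weights were recorded daily after dosing. Eyes, skin and fur were checked for clinical signs. Mortality was recorded. Mice were dissected to look for ascites and to assess liver volume.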
# [12] = Acute toxicity in ip dosed Kunming mouse administered as single dose; format: organism-based; settings: in vivo; outline: as §1
# [13] = Acute toxicity in Kunming mouse assessed as clinical change in eyes at 40 mg/kg, ip administered as single dose; format: organism-based; settings: in vivo; outline: as §1
# [14] = Acute toxicity in Kunming mouse assessed as body weight loss at 40 mg/kg, ip administered as single dose; format: organism-based; settings: in vivo; outline: as §1
# [15] = Acute toxicity in Kunming mouse assessed as decrease in liver volume at 40 mg/kg, ip administered as single dose; format: organism-based; settings: in vivo; outline: as §1
# [16] = tested on: 4T1; assay: Antitumor activity against mouse 4T1 cells implanted in mouse assessed as reduction in tumor weight at 1 to 2 mg/kg, ip administered daily for 12 days; format: functional, organism-based; settings: dose 1-2 mg/kg, time 12.0 day
# Outline: (§2)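 Mice bearing orthotopic 4T1 tumors were randomized into 4 groups (n = 6) once tumors reached about 100 mm2. Groups received vehicle, test compound at 1 or 2 mg/kg, or doxorubicin at 1 mg/kg, given i.p. every day. Body weight and tumor volume were recorded daily. Tumors were excised and weighed at the end, and inhibition was calculated against the saline control.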
# [17] = tested on: 4T1; assay: Antitumor activity against mouse 4T1 cells implanted in mouse assessed as tumor growth inhibition at 1 mg/kg, ip administered daily for 12 days relative to control; format: functional; settings: 4T1, ip, 288 h, time 12 day, read-out: TGI; outline: as §2
# [18] = tested on: 4T1; assay: Antitumor activity against mouse 4T1 cells implanted in mouse assessed as tumor growth inhibition at 2 mg/kg, ip administered daily for 12 days relative to control; format: functional; settings: 4T1, ip, 288 h, time 12 day, read-out: TGI
# Outline: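 Orthotopic 4T1 tumor-bearing mice were randomized into four groups (n = 6) once tumors reached about 100 mm2. Groups received vehicle (saline), test compound at 1 or 2 mg/kg, or doxorubicin 1 mg/kg, all intraperitoneally every day. Tumor volume and body weight were measured daily. Inhibition ratio was computed against saline at study end, and tumors were weighed.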
# [19] = Toxicity in mouse implanted with mouse 4T1 cells assessed as increase in spleen size at 2 mg/kg, ip administered daily for 12 days measured post last dose; format: organism-based; settings: in vivo, 288 h, time 12 day
# Outline: (§3)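 Orthotopic 4T1-bearing mice (n = 6 per group) were dosed i.p. daily with vehicle, compound at 1 or 2 mg/kg, or doxorubicin at 1 mg/kg. At the end of treatment, tumors and major organs (liver, spleen) were harvested and photographed. Sections were H&E stained and examined by microscope.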
# [20] = Toxicity in mouse implanted with mouse 4T1 cells assessed as increase in liver size at 2 mg/kg, ip administered daily for 12 days measured post last dose; format: organism-based; settings: in vivo, 288 h, time 12 day; outline: as §3
# [21] = Toxicity in mouse implanted with mouse 4T1 cells assessed as extramedullary hematopoiesis in spleen at 2 mg/kg, ip administered daily for 12 days measured post last dose by H and E staining based microscopic analysis; format: organism-based; settings: in vivo, 288 h, time 12 day; outline: as §3
# [22] = Toxicity in mouse implanted with mouse 4T1 cells assessed as extramedullary hematopoiesis in liver at 2 mg/kg, ip administered daily for 12 days measured post last dose by H and E staining based microscopic analysis; format: organism-based; settings: in vivo, 288 h, time 12 day; outline: as §3
# [23] = tested on: 4T1; assay: Induction of apoptosis in mouse 4T1 cells implanted in mouse at 2 mg/kg, ip administered daily for 12 days measured post last dose by H and E staining based microscopic analysis; format: functional, organism-based; settings: time 12.0 day; outline: as §3
# [24] = target: T1, Aurora kinase A (Homo sapiens, UniProt O14965); assay: Inhibition of AURKA (unknown origin)
# T1 sequence (O14965 whole entry): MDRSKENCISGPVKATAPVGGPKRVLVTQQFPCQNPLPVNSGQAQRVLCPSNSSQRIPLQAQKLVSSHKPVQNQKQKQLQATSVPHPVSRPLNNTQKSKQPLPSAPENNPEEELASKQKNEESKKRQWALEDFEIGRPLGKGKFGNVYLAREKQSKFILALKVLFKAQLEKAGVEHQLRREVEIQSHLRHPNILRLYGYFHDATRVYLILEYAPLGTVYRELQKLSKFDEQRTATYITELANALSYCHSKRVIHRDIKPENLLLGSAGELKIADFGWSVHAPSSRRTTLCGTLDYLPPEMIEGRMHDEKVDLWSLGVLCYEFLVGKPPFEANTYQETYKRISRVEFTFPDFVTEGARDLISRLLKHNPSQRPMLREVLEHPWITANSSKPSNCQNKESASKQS
# Outline: (§4)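 Kinase inhibition was measured in two independent repeats, and IC50 is reported as their average with SD.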
# [25] = target: Mitogen-activated protein kinase 10 (Homo sapiens, UniProt P53779); assay: Inhibition of MAPK10 (unknown origin); outline: as §4
# Mitogen-activated protein kinase 10, sequence (P53779 whole entry): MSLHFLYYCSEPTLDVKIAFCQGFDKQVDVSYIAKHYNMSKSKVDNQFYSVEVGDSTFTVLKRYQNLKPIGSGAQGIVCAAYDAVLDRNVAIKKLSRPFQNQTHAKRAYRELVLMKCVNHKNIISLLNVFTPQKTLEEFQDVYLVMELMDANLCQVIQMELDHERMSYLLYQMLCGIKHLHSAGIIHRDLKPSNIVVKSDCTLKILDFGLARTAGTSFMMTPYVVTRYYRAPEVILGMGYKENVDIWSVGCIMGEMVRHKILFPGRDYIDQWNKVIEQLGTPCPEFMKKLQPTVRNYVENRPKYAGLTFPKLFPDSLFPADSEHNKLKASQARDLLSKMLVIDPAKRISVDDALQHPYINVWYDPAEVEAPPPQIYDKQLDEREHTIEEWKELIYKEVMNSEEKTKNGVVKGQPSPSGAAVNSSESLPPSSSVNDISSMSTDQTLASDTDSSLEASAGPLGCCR
smiles,measurement,setting,value
O=C1C=CC2(C=C1)OCC(=O)N2c1nc(-c2cccc3ccccc23)nn1-c1ccccc1,IC50,[1],0.05 µM
same,Activity,[2],23.87%
same,Activity,[3],Dose-dependent effect
same,viability at 0.1 µM,[4],90.8%
same,Activity,[5],1.32%
same,Activity,[6],2.69%
same,Activity,[7],5.16%
same,Activity,[8],22.2%
same,Activity,[9],29%
same,Activity,[10],13.1%
same,Activity,[11],Non-Toxic
same,MTD,[12],> 40 mg/kg
same,Activity,[13],Non-Toxic
same,Activity,[14],Toxic
same,Activity,[15],Toxic
same,Activity,[16],Active
same,inhibition in vivo at 1 mg/kg,[17],18.2%
same,inhibition in vivo at 2 mg/kg,[18],38.8%
same,Activity,[19],Toxic
same,Activity,[20],Toxic
same,Activity,[21],Toxic
same,Activity,[22],Toxic
same,Activity,[23],Active
same,IC50,[24],> 100 µM
same,IC50,[25],> 100 µM
